{"source": "paper PMC3481142", "about": "(Cell Death & Disease, 2012)", "key": {"Saos-2 cells": {"test_system": "Saos-2 cells", "assay": "cytochrome c release, immunolocalization", "assay_type": "cell-based", "conditions": "10 µM, 24 h"}, "[1]": {"test_system": "Cyt c release in MDA-MB-468 cells", "assay": "Cyt c release from mitochondria", "assay_type": "cell-based, human", "conditions": "48 h; doxorubicin 5 μM", "outline": "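MDA-MB-468 cells were grown as a monolayer in Leibovitz's L-15 with 10% FBS at 37 °C without CO2, then seeded at 125 000 cells/ml. They were exposed to the test compounds for 48 h at the indicated concentrations. Cytochrome c release was quantified with a flow-cytometric cytochrome c release kit per the manufacturer's protocol, and cells were analysed on a flow cytometer.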"}, "[2]": {"conditions": "patients with advance solid tumors; cited from earlier work"}, "[3]": {"assay": "solubility in culture medium", "assay_type": "physicochemical"}, "[4]": {"test_system": "Bcl-2 family proteins, IAPs and caspases in MDA-MB-468 cells", "assay": "western blots of apoptosis-related proteins and caspases", "assay_type": "cell-based, human", "conditions": "72 h", "outline": "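MDA-MB-468 cells were treated for 72 h with TAT-NBI1, erlotinib or both at the indicated μM concentrations. Whole-cell extracts were made in 25 mM Tris-HCl pH 7.4, 1 mM EDTA, 1 mM EGTA and 1% SDS with protease and phosphatase inhibitors, and protein was quantified by BCA. Lysates were run on SDS-PAGE, transferred to nitrocellulose and immunoblotted.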"}, "MDA-MB-231 cell line": {"test_system": "MDA-MB-231 cell line", "assay": "cell viability IC50 determination", "assay_type": "cell-based", "conditions": "Homo sapiens, MDA-MB-231, read-out: IC50 (MDA-MB-231)"}, "SKBr3 cells": {"test_system": "SKBr3 cells", "assay": "MTT and trypan blue cell viability assays", "assay_type": "cell-based, human"}, "[5]": {"test_system": "caspase-3/7 activity in MDA-MB-468 cells", "assay": "caspase activation assay in cellular extracts", "assay_type": "cell-based, human", "outline": "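MDA-MB-468 cells were cultured in L-15 with 10% FBS at 37 °C without CO2 and seeded at 125 000 cells/ml. They received TAT-NBI1/erlotinib co-treatment at the indicated μM concentrations, with or without necrostatin-1, for 48 h. Caspase-3/7 activity was then measured in cellular extracts.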"}, "[6]": {"test_system": "caspase-3/7 activity in MDA-MB-231 cells", "assay": "caspase activation assay in cellular extracts", "assay_type": "cell-based", "outline": "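MDA-MB-231 cells were grown in Leibovitz's L-15 with 10% FBS at 37 °C without CO2. Cells were co-treated with TAT-NBI1/erlotinib at the indicated μM concentrations, with or without necrostatin-1 (100 μM). Etoposide (25 μM) ± necrostatin-1 served as reference. Caspase-3/7 activation was measured in cellular extracts.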"}}, "note": "Square brackets hold non-standard residues; d marks the D form. Peptide text beside a SMILES is read from it.", "data": [{"smiles": "CC[C@@H](C)[C@@H](NC(=O)[C@@H](Cc1c[nH]c2ccccc12)NC(=O)[C@@H](CCCNC(=N)N)NC(=O)[C@H](CCC(N)=O)NC(=O)[C@@H]1CCCN1C(=O)[C@H](CCCNC(=N)N)NC(=O)[C@H](CCCNC(=N)N)NC(=O)[C@H](CCCNC(=N)N)NC(=O)[C@H](CCC(N)=O)NC(=O)[C@H](CCCNC(=N)N)NC(=O)[C@H](CCCNC(=N)N)NC(=O)[C@H](CCCCN)NC(=O)[C@H](CCCCN)NC(=O)[C@H](CCCNC(=N)N)NC(=O)CN)C(=O)N[C@H](CCSC)C(=O)N[C@H](Cc1ccc(O)cc1)C(=O)N[C@H](Cc1ccccc1)C(N)=O", "note": "[TAT-NBI1] (H-GRKKRRQRRRPQ[dR][dW][dI][dM][dY][dF]-NH2; N-terminus and C-terminus assumed)", "values": [{"measurement": "mechanism of cell death followed by cytochrome c release to the cytosol", "setting": "Saos-2 cells", "value": "induced cell death by intrinsic, mitochondrial-mediated, apoptosis"}]}, {"smiles": "COc1cccc2c1C(=O)c1c(O)c3c(c(O)c1C2=O)C[C@@](O)(C(=O)CO)C[C@@H]3O[C@H]1C[C@H](N)[C@H](O)[C@H](C)O1", "note": "[doxorubicin]", "values": [{"measurement": "Cyt c release to the cytoplasm", "setting": "[1]", "value": "Cyt c release to the cytoplasm"}]}, {"smiles": "C#Cc1cccc(Nc2ncnc3cc(OCCOC)c(OCCOC)cc23)c1", "note": "[erlotinib]", "values": [{"measurement": "plasma concentration at the steady state", "setting": "[2]", "value": "~5", "unit": "µM"}, {"measurement": "solubility", "setting": "[3]", "value": "≤ 20", "unit": "µM"}, {"measurement": "Bim expression", "setting": "[4]", "value": "upregulated"}, {"measurement": "IC50", "setting": "MDA-MB-231 cell line", "value": "> 20", "unit": "µM"}, {"measurement": "change of lethal dose of erlotinib in the presence of TAT-NBI1", "setting": "SKBr3 cells", "value": "twofold lower"}]}, {"smiles": "CN1C(=O)C(Cc2c[nH]c3ccccc23)NC1=S", "note": "(stereo not drawn) [nec-1, necrostatin-1]", "values": [{"measurement": "effect on TAT-NBI1/erlotinib-induced caspase activation", "setting": "[5]", "value": "inhibited"}, {"measurement": "effect on TAT-NBI1/erlotinib-induced caspase activation", "setting": "[6]", "value": "inhibited"}]}]}
